A selection: hits, their analogues and other compounds. The true share with any hit is near 0.74%.
ASAP1 inh – ASAP1 ArfGAP inhibition; ASAP1-stimulated ARF1 GTP hydrolysis, GDP FP detection; inhibition, % at 16.5 µM; 0.19% of 360,000 active; AID 624377; in the data active = inhibition above about 25%;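 also: 0% = vehicle with enzyme and substrate and 100% = no enzyme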
Target sequence (Q9ULH1 325-724 limits assumed): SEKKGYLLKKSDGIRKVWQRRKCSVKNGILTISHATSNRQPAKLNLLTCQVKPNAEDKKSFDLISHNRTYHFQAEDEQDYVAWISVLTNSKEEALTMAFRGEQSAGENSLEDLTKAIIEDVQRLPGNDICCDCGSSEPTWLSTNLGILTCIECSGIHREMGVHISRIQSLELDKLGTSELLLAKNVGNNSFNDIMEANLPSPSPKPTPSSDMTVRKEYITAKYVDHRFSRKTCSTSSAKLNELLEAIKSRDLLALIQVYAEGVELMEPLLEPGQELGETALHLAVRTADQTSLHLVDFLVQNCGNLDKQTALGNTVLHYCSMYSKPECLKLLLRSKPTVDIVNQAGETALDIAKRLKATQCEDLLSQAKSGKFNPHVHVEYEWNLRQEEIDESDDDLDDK
Tn6 DDE FP – DD(E)-Tn6 binding inhibition, primary FP screen; inhibition, % at 8.3 µM; 0.21% of 370,000 active; Fibrin DD(E) TRITC-Tn6 fluorescence polarization displacement; AID 720509;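 active = inhibition above a per-campaign cutoff: mean of compounds within control limits plus 3 SD, cut at about 15% in these data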;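 also: 0% = median of all compound wells on the plate and 100% = blocking peptide control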
ARFGAP1 inhibitor – inhibitors of rat ARFGAP1 | Arfgap1-stimulated ARF1 GTP hydrolysis, GDP FP detection | Q62848 | inhibition, % at 16.5 µM | 0.26% of 360,000 active;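 active = inhibition above a per-plate limit, mean inhibition of low control wells plus 3 SD, cut at about 25% in these data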;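 also: 0% = DMSO wells with enzyme and 100% = wells lacking Arfgap1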
Target sequence (Q62848 1-136 limits assumed): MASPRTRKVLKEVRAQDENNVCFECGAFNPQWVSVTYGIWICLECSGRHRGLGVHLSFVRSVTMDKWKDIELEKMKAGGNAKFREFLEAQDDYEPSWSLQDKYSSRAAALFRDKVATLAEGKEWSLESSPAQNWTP
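Material – truncated rat Arfgap1 GAP domain · Buffer or medium – HEPES-based buffer, pH 7.5 · Reagent – human ARF1(Δ1-17)-GTP substrate · Dosing – 16.5 µM single point, 1.26% DMSO · Schedule – GTP hydrolysis reaction 2 h at 25 °C · Technique – GDP detection by fluorescence polarization · Benchmarks – No-Arfgap1 wells (100%) versus DMSO full-reaction wells (0%) · Repeats – single replicate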
DDE Tn7 FP inh – DD(E)-Tn7 binding inhibition, primary FP screen | P02675 | FP displacement of FITC-Tn7 peptide from fibrin DD(E); 0% = median of compound wells per plate | inhibition, % at 8.3 µM | 0.13% of 370,000 active | AID 720508;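 active = inhibition above the mean of compounds falling within the control limits plus 3 SD of them, cut at about 14% in these data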;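 also: 0% = plate median of compound wells and 100% = 10 µM Aha-Tn7 peptide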
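Also added: labelled Tn7 tracer, 0.1 µM; Assay system: human fibrin DD(E) protein; Amount: 2 µM fibrin DD(E); Schedule: 10 min compound pre-incubation, 3 h probe incubation at room temperature; Repeats: one replicate per compound; Read-out basis: percent inhibition; Measured by: fluorescence polarization of the labelled Tn7 tracer.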
ASAP1 GAP conf – ASAP1 inhibition confirmed; shares compounds with ASAP1 inh; ASAP1-stimulated Arf1 GTPase, GDP fluorescence polarization; inhibition, % at 16.5 µM; 37% of 620 active;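 active = mean inhibition over triplicates exceeds the hit threshold derived for the earlier primary screening run, cut at about 25% in these data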
ARFGAP1 inh conf – confirmation of rat ARFGAP1 inhibitors. shares compounds with ARFGAP1 inhibitor. ARFGAP1-stimulated ARF1 GTP hydrolysis, GDP tracer FP. inhibition, % at 16.5 µM. 30% of 890 active. AID 651608;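 active = average inhibition over triplicates above the hit cutoff set in the earlier primary screen, cut at about 25% in these data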;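 also: 0% = Arfgap1 plus ARF1-GTP with DMSO and 100% = wells lacking Arfgap1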
Tn6 DDE ctr – counter-screen hit for Tn6 peptide-fibrin DD(E) binding disruption; shares compounds with Tn6 DDE FP; TRITC-Tn6 fluorescence polarization displacement; 0% = median of compound wells, not DMSO; inhibition, % at 8.3 µM; 2% of 680 active;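 active = inhibition above the mean of test compounds lying between the control limits plus 3 SD of those, cut at about 14% in these data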;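 also: 0% = median of compound wells and 100% = wells with Aha-Tn7 blocking peptide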
DDE Tn6 confirm – confirmation of inhibitors of Tn6 binding to human fibrin DD(E). inhibition, % at 8.3 µM. AID 720631. FP displacement of TRITC-Tn6 peptide from DD(E); 0% = per-plate median of test wells. 10% of 680 active. shares compounds with Tn6 DDE FP;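 active = inhibition above the mean of compounds lying within the control limits plus 3 SD, cut at about 16% in these data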;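 also: 100% = high control wells holding a competing inhibitor peptide at 10 µM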
* hit, by the source's call.

How did COC(=O)C1C(c2ccc(F)cc2)CC2CCC1N2C (stereo not drawn) do in these assays?
ASAP1 inh: 1; Tn6 DDE FP: -2; ARFGAP1 inhibitor: 0; DDE Tn7 FP inh: -1

What do the screens show for `C[CH2][Hg][S]c1ccccc1C(=O)O`?
ASAP1 inh: -2; Tn6 DDE FP: -1; ARFGAP1 inhibitor: 6; DDE Tn7 FP inh: -1

What do the screens show for `CCOC(=O)c1c(NC(=O)c2c(N)n(CCCOC)c3nc4ccccc4nc23)sc2c1CCCC2`?
ASAP1 inh: -3; Tn6 DDE FP: 3; ARFGAP1 inhibitor: 2; DDE Tn7 FP inh: -4

Results for c1ccc2c(c1)[IH]c1ccccc1-2 ?
ASAP1 inh: 3; Tn6 DDE FP: -4; ARFGAP1 inhibitor: 11; DDE Tn7 FP inh: 0

What do the screens show for `O=C(O)c1cccc2c1NC(C(=O)O)C1CC(Sc3ccccc3[N+](=O)[O-])C(Cl)C21` (stereo not drawn)?
ASAP1 inh: 59*; Tn6 DDE FP: -3; ARFGAP1 inhibitor: 35*; DDE Tn7 FP inh: -2; ASAP1 GAP conf: 61*; ARFGAP1 inh conf: 87*

What do the screens show for `S=C(NCCc1ccccc1)N1Cc2cc(Br)ccc2-n2nncc2C1`?
ASAP1 inh: 1; Tn6 DDE FP: -7; ARFGAP1 inhibitor: 1; DDE Tn7 FP inh: 4

What do the screens show for `CCOP(=O)(OCC)C(O)c1cccc([N+](=O)[O-])c1` (stereo not drawn)?
ASAP1 inh: 11; Tn6 DDE FP: 2; ARFGAP1 inhibitor: 26*; DDE Tn7 FP inh: -3; ARFGAP1 inh conf: -1

What do the screens show for `CN(C)c1ccc(/C=C/C=C/c2sc3ccccc3[n+]2C)cc1`?
ASAP1 inh: 80*; Tn6 DDE FP: 14; ARFGAP1 inhibitor: 92*; DDE Tn7 FP inh: -4; ASAP1 GAP conf: 109*; ARFGAP1 inh conf: 127*

Results for C[n+]1c(-c2ccccc2)sc2ccccc21 ?
ASAP1 inh: 15; Tn6 DDE FP: 6; ARFGAP1 inhibitor: -3; DDE Tn7 FP inh: 10

How did COC(=O)C1C(OC(=O)c2ccccc2)CC2CCC1[N+]2(C)C (stereo not drawn) do in these assays?
ASAP1 inh: 1; Tn6 DDE FP: -1; ARFGAP1 inhibitor: 0; DDE Tn7 FP inh: -2

What do the screens show for `CCN1C(=O)C(=C/C=C/c2ccco2)C(=O)N(CC)C1=S`?
ASAP1 inh: 28*; Tn6 DDE FP: -8; ARFGAP1 inhibitor: -2; DDE Tn7 FP inh: -8; ASAP1 GAP conf: 22

Results for CC1CN(c2ccccn2)C(C)CN1C(=O)C(O)(c1ccccc1)c1ccccc1 (stereo not drawn) ?
ASAP1 inh: -2; Tn6 DDE FP: 4; ARFGAP1 inhibitor: 5; DDE Tn7 FP inh: 4

How did CC[n+]1c(-c2ccccc2)c2cc(N)ccc2c2ccc(N)cc21 do in these assays?
ASAP1 inh: 4; Tn6 DDE FP: 56*; ARFGAP1 inhibitor: -5; DDE Tn7 FP inh: 6

Results for Nc1c(C(=O)NCc2ccco2)c2nc3ccccc3nc2n1Cc1ccccc1 ?
ASAP1 inh: 1; Tn6 DDE FP: -6; ARFGAP1 inhibitor: 4; DDE Tn7 FP inh: -5

What do the screens show for `c1cncc(-c2ccc3n2Cc2cnnn2-c2ccccc2-3)c1`?
Tn6 DDE FP: 5; DDE Tn7 FP inh: -8

What do the screens show for `COC1=CC(=O)OC(CCc2ccc3c(c2)OCO3)C1` (stereo not drawn)?
ASAP1 inh: 1; Tn6 DDE FP: -5; ARFGAP1 inhibitor: -1; DDE Tn7 FP inh: -1

Results for CC(C)N1C(=O)/C(=C/C=C/c2ccco2)C(=O)N(Cc2ccco2)C1=O ?
ASAP1 inh: 14; Tn6 DDE FP: 8; ARFGAP1 inhibitor: 14; DDE Tn7 FP inh: 1

Results for CCOCCCn1c(N)c(C(=O)Nc2sc3c(c2C(=O)OC)CCCC3)c2nc3ccccc3nc21 ?
ASAP1 inh: 34*; Tn6 DDE FP: -8; ARFGAP1 inhibitor: 25*; DDE Tn7 FP inh: -8; ASAP1 GAP conf: 14; ARFGAP1 inh conf: 4

What do the screens show for `COC(=O)c1nc(-c2ccc3c(n2)C(=O)C(N)=C(OC)C3=O)c(N)c(-c2ccc(OC)c(OC)c2O)c1C`?
ASAP1 inh: 31*; Tn6 DDE FP: -5; ARFGAP1 inhibitor: 0; DDE Tn7 FP inh: -6

What do the screens show for `CCC(C)C1NC(=O)C(NC(=O)C(CC(C)C)N(C)C(=O)C2CCCN2C(=O)C(C)O)C(C)OC(=O)C(Cc2ccc(OC)cc2)N(C)C(=O)C2CCCN2C(=O)C(CC(C)C)NC(=O)[C@H](C)C(=O)[C@H](C(C)C)OC(=O)CC1O` (stereo partly drawn)?
ASAP1 inh: 27*; Tn6 DDE FP: 1; ARFGAP1 inhibitor: 5; DDE Tn7 FP inh: -5; ASAP1 GAP conf: 3

Results for CC[n+]1c(/C=C/C=C/c2ccc(N(C)C)cc2)sc2ccccc21 ?
ASAP1 inh: 98*; Tn6 DDE FP: 73*; ARFGAP1 inhibitor: 107*; DDE Tn7 FP inh: -2; ASAP1 GAP conf: 123*; ARFGAP1 inh conf: 159*

Results for Nc1ccccc1C(=O)OCCc1ccccc1 ?
ASAP1 inh: 4; Tn6 DDE FP: -4; ARFGAP1 inhibitor: 0; DDE Tn7 FP inh: -3

Results for Nc1c(C(=O)NCc2ccco2)c2nc3ccccc3nc2n1Cc1ccc(F)cc1 ?
ASAP1 inh: 32*; Tn6 DDE FP: -10; ARFGAP1 inhibitor: 0; DDE Tn7 FP inh: 9; ASAP1 GAP conf: 14

Results for CN1CCN(Cc2cc(C(C)(C)C)c(O)c(C(C)(C)C)c2)CC1 ?
ASAP1 inh: 7; Tn6 DDE FP: 8; ARFGAP1 inhibitor: 26*; DDE Tn7 FP inh: 2; ARFGAP1 inh conf: 6

What do the screens show for `COCCCn1c(N)c(C(=O)NCCC(C)C)c2nc3ccccc3nc21`?
ASAP1 inh: 27*; Tn6 DDE FP: 7; ARFGAP1 inhibitor: 23; DDE Tn7 FP inh: 3; ASAP1 GAP conf: 9

Results for CCC12CCN(CC3(O)CC3)C(Cc3ccc(O)cc31)C2(C)C (stereo not drawn) ?
ASAP1 inh: 0; Tn6 DDE FP: 7; ARFGAP1 inhibitor: -2; DDE Tn7 FP inh: -4

What do the screens show for `CN(C)c1ccc(/C=C/c2cc[n+](C)c3ccccc23)cc1`?
ASAP1 inh: 44*; Tn6 DDE FP: 30*; ARFGAP1 inhibitor: 37*; DDE Tn7 FP inh: -4; ASAP1 GAP conf: 51*; ARFGAP1 inh conf: 49*; Tn6 DDE ctr: 8; DDE Tn6 confirm: 11

High-throughput results deposited in PubChem by The Scripps Research Institute Molecular Screening Center.
